Laboratory results from ChEMBL document CHEMBL1667826, “Synthesis, modification, and evaluation of (R)-de-O-methyllasiodiplodin and analogs as nonsteroidal antagonists of mineralocorticoid receptor” (Bioorg Med Chem Lett, 2011).
pIC50: −log10 of the molar value.

Legend:
[1] = biological target: T1, Mineralocorticoid receptor (Rattus norvegicus, UniProt P22199); experiment: Antagonist activity at rat mineralocorticoid receptor-ligand binding domain expressed in AH109 yeast cells co expressing pGADT7-hSRC-1 by two hybrid assay; type: cell-based; details: for pIC50: read-out: IC50
T1 sequence (P22199 whole entry): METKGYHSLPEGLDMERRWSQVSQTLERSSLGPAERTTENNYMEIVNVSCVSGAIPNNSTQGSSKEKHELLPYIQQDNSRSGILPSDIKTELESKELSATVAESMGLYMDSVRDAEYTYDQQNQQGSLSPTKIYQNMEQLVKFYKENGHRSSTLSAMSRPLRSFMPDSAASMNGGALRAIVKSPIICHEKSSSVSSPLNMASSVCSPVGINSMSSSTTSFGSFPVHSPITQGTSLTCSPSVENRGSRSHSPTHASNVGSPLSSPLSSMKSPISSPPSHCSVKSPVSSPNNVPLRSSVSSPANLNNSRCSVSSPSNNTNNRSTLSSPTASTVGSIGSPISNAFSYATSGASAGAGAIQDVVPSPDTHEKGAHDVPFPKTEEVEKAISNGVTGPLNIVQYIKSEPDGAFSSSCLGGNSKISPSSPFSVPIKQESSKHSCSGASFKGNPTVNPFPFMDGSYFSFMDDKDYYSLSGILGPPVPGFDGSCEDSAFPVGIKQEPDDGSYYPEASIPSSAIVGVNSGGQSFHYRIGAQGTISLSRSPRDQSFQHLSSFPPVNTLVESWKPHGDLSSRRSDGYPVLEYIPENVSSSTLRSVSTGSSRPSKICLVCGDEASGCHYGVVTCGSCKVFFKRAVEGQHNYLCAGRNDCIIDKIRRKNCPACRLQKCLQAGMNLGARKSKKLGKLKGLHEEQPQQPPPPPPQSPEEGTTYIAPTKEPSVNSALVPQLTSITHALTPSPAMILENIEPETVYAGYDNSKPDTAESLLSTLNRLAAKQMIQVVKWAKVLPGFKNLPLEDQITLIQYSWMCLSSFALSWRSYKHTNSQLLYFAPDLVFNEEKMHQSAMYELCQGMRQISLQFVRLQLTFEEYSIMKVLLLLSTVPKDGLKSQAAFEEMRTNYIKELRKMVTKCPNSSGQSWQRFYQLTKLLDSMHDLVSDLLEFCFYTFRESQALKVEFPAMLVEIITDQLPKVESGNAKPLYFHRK
Summary of the method: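 Yeast two-hybrid read-out of corticosterone-stimulated interaction between the MR ligand-binding domain and the SRC1 coactivator. Antagonism of this interaction is expressed as IC50.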

Glucocorticoid receptor = biological target: T2, Glucocorticoid receptor (Homo sapiens, UniProt P04150); experiment: Inhibition of glucocorticoid receptor ligand binding domain expressed in HEK293T cells; type: cell-based; details: hek-293t
T2 sequence (P04150 whole entry): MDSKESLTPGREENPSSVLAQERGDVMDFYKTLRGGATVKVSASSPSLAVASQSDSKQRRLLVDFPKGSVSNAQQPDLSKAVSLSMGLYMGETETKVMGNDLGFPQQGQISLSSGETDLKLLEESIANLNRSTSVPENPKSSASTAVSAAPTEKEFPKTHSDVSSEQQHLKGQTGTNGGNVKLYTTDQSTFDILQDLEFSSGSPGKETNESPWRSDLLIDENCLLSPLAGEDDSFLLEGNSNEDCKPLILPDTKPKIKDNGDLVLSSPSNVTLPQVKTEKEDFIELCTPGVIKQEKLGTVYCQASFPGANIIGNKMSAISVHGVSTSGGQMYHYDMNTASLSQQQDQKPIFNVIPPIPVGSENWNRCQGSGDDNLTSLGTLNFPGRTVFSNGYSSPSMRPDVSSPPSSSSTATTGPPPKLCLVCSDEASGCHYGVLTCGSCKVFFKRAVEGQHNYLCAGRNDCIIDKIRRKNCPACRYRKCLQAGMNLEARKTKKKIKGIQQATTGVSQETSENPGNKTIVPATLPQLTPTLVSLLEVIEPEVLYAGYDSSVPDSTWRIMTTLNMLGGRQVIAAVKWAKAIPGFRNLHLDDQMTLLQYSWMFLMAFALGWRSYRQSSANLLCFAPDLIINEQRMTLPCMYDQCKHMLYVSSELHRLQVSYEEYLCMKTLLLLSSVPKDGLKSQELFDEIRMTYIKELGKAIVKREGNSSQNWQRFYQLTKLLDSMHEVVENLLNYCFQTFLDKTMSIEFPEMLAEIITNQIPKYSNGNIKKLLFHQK
Summary of the method: (§1)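 Mammalian one-hybrid assay in HEK293T cells transiently co-transfected with a UAS-TK-Luc reporter, pRL-SV40 and a pGAL4 fusion of the receptor LBD (ERα, GR or PR). The read-out is luciferase, measuring antagonism at each receptor.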

Estrogen receptor = biological target: T3, Estrogen receptor (Homo sapiens, UniProt P03372); experiment: Inhibition of ERalpha ligand binding domain expressed in HEK293T cells; type: cell-based, HEK-293T; details: for pIC50: read-out: IC50; for IC50: hek-293t; summary of the method: as §1
T3 sequence (P03372 whole entry): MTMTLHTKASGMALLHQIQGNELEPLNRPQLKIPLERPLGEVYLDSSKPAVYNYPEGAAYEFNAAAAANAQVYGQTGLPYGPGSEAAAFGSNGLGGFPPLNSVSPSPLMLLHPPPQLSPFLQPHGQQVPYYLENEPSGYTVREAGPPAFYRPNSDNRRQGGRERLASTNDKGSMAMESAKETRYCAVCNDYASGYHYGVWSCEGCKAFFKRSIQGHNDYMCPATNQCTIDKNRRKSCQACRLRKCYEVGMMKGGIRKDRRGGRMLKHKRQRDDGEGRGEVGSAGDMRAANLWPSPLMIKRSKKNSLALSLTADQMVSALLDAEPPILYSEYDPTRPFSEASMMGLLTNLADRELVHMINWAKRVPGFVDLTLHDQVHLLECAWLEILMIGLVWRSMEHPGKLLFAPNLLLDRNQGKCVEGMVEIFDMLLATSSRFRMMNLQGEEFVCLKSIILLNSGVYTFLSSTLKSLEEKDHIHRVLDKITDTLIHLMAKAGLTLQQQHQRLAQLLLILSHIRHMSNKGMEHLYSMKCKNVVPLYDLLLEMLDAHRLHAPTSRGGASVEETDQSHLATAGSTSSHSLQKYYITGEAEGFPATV

Progesterone receptor = biological target: T4, Progesterone receptor (Homo sapiens, UniProt P06401); experiment: Inhibition of progesterone receptor ligand binding domain expressed in HEK293T cells; type: cell-based, HEK-293T; details: for IC50: hek-293t; for pIC50: read-out: IC50; summary of the method: as §1
T4 sequence (P06401 whole entry): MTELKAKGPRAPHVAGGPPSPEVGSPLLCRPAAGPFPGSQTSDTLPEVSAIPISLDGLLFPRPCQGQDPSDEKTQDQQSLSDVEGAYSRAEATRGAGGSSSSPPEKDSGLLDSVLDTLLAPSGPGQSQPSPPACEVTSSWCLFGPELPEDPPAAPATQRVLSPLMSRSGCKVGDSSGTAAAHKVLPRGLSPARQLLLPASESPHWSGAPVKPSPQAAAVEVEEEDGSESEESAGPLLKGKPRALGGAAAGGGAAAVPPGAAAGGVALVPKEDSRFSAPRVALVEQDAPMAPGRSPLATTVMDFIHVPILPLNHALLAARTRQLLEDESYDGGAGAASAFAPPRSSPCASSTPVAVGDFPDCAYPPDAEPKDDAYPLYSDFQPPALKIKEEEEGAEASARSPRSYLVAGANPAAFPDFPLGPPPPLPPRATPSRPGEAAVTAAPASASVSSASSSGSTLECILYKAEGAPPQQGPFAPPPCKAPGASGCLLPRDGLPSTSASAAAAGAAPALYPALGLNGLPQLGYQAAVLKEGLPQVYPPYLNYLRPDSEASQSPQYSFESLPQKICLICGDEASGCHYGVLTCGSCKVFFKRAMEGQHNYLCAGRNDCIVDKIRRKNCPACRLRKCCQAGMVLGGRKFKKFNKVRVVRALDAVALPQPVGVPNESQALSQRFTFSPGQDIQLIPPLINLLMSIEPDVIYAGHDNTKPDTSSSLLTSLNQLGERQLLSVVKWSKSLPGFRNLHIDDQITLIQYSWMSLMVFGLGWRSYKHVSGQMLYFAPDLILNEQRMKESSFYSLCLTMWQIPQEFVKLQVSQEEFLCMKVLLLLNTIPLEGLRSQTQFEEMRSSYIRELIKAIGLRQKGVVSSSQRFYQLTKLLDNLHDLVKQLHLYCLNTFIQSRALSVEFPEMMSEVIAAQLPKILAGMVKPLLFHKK

Compound	IC50 [1]	further results
C=CCCC[C@@H](C)OC(=O)c1c(CCC=C)cc(OC)cc1OC	Not Active	
COc1cc2c(c(OC)c1)C(=O)O[C@H](C)CCC/C=C/CC2	Not Active	
COc1cc2c(c(OC)c1)C(=O)O[C@H](C)CCC/C=C\CC2		pIC50 [1]: 4.78
COc1cc2c(c(OC)c1)C(=O)O[C@H](C)CCCCCCC2	Not Active	
COc1cc(O)cc2c1C(=O)O[C@H](C)CCCCCCC2	Not Active	
C[C@@H]1CCCCCCCc2cc(O)cc(O)c2C(=O)O1		pIC50 [1]: 5.05
COc1cc(O)c2c(c1)CCCCCCC[C@@H](C)OC2=O	Not Active	
CCOc1cc(O)c2c(c1)CCCCCCC[C@@H](C)OC2=O	Not Active	
CCOc1cc2c(c(OCC)c1)C(=O)O[C@H](C)CCCCCCC2	Not Active	
CCCCOc1cc2c(c(OCCCC)c1)C(=O)O[C@H](C)CCCCCCC2	Not Active	
CCCOc1cc(O)c2c(c1)CCCCCCC[C@@H](C)OC2=O	Not Active	
CCCOc1cc2c(c(OCCC)c1)C(=O)O[C@H](C)CCCCCCC2	Not Active	
C=CCOc1cc(O)c2c(c1)CCCCCCC[C@@H](C)OC2=O	Not Active	
C=CCOc1cc2c(c(OCC=C)c1)C(=O)O[C@H](C)CCCCCCC2	Not Active	
C[C@@H]1CCCCCCCc2cc(OCc3ccccc3)cc(O)c2C(=O)O1	Not Active	
C[C@@H]1CCCCCCCc2cc(OCc3ccccc3)cc(OCc3ccccc3)c2C(=O)O1	Not Active	
C[C@@H]1CCCCCCCc2cc(OCc3ccc([N+](=O)[O-])cc3)cc(OCc3ccc([N+](=O)[O-])cc3)c2C(=O)O1	Not Active	

Compound	IC50 [1]	further results
CC(=O)Oc1cc2c(c(OC(C)=O)c1)C(=O)O[C@H](C)CCCCCCC2		pIC50 [1]: 5.56; IC50 (Glucocorticoid receptor): Not Active; pIC50 (Estrogen receptor): 5.08; IC50 (Progesterone receptor): Not Active
CCC(=O)Oc1cc2c(c(OC(=O)CC)c1)C(=O)O[C@H](C)CCCCCCC2		pIC50 [1]: 4.50
CCCC(=O)Oc1cc2c(c(OC(=O)CCC)c1)C(=O)O[C@H](C)CCCCCCC2	Not Active	
CC(C)C(=O)Oc1cc2c(c(OC(=O)C(C)C)c1)C(=O)O[C@H](C)CCCCCCC2	Not Active	
C[C@@H]1CCCCCCCc2cc(OC(=O)c3ccc(Br)cc3)cc(OC(=O)c3ccc(Br)cc3)c2C(=O)O1	Not Active	
C[C@@H]1CCCCCCCc2cc(OC(=O)c3ccc(Cl)cc3)cc(OC(=O)c3ccc(Cl)cc3)c2C(=O)O1	Not Active	
Cc1ccc(S(=O)(=O)Oc2cc3c(c(OS(=O)(=O)c4ccc(C)cc4)c2)C(=O)O[C@H](C)CCCCCCC3)cc1		pIC50 [1]: 5.19
O=C1OCCCCCCCc2cc(O)cc(O)c21	Not Active	
CC(=O)Oc1cc2c(c(OC(C)=O)c1)C(=O)OCCCCCCC2		pIC50 [1]: 6.24; IC50 (Glucocorticoid receptor): Not Active; IC50 (Estrogen receptor): Not Active; IC50 (Progesterone receptor): Not Active
O=C1OCCCCCCCCc2cc(O)cc(O)c21	Not Active	
CC(=O)Oc1cc2c(c(OC(C)=O)c1)C(=O)OCCCCCCCC2		pIC50 [1]: 5.95; IC50 (Glucocorticoid receptor): Not Active; IC50 (Estrogen receptor): Not Active; IC50 (Progesterone receptor): Not Active
O=C1OCCCCCCCCCc2cc(O)cc(O)c21	Not Active	
CC(=O)Oc1cc2c(c(OC(C)=O)c1)C(=O)OCCCCCCCCC2		pIC50 [1]: 6.09; IC50 (Glucocorticoid receptor): Not Active; IC50 (Estrogen receptor): Not Active; pIC50 (Progesterone receptor): 5.51
O=C1OCCCCCCCCCCc2cc(O)cc(O)c21	Not Active	
CC(=O)Oc1cc2c(c(OC(C)=O)c1)C(=O)OCCCCCCCCCC2		pIC50 [1]: 5.54; IC50 (Glucocorticoid receptor): Not Active; pIC50 (Estrogen receptor): < 5.00; pIC50 (Progesterone receptor): 5.49
C[C@@H]1CCCCCCCc2cc(OC(=O)c3ccccc3)cc(OC(=O)c3ccccc3)c2C(=O)O1	Not Active	
